The test system of this data set is MS2 coat protein. Kind of data set: apparent Kd, MS2 coat protein; higher = weaker binding; RNA-MaP array; FMN 200 µM where present. The method in brief:
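Designs on Illumina sequencing-chip clusters, transcribed by stalled E. coli RNA polymerase, were exposed to SNAP-549-labelled MS2 coat protein in doubling steps from 0.7 or 1.5 nM up to 3 µM, without and then with constant ligand. The buffer held 100 mM Tris-HCl pH 7.5, 80 mM KCl, 4 mM MgCl2, BSA, DTT, yeast tRNA and Tween-20. Apparent Kd values are medians of filtered per-cluster binding-curve fits to green signal normalised to red-channel RNA signal and control-cluster median Fmax.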

The mark [1] stands for this setting: designed as: OFF switch for flavin mononucleotide, no ligand.
[2] abbreviates: ligand present: flavin mononucleotide, designed as: OFF switch for flavin mononucleotide.
[3] abbreviates: designed as: ON switch for flavin mononucleotide, no ligand.
[4] abbreviates: ligand present: flavin mononucleotide, designed as: ON switch for flavin mononucleotide.

The term apparent Kd denotes a dissociation constant that holds for the conditions of the assay. “CGAUAUUAUGCAGGAUAUCUCCCUUGAAUGCGGAGAGAAGGGCAUAGGGAGACAUACGCCUUAUUACAUGAGGAUCACCCAUGU”: the “apparent Kd” value reads like this: under setting [1], 9.4 nM; under setting [2], 8.29 nM.

For the sequence “UAUAACUAACAGAAGGGUAUUUGGGAUCAUUAUUAGGAGGAAAUACUAUACAGGAUAUGUAAUACAUGAGGAUCACCCAUGUUC”, the “apparent Kd” value under setting [3] was 20 nM and the “apparent Kd” value under setting [4] worked out at 15.7 nM.

On to “UUGGACGUCGUAGGAUAUGUAGGAUAUUCCUACAUGAGGAUCACCCAUGUUGACAUGGAAGGAGGACAGAAGGACGAUGUCCAU”, for which the “apparent Kd” value was found to be 524 nM under setting [3] and 23.3 nM under setting [4].

For the sequence “UUUAUGUAAGGAUAUGCGGGCGGGCGUGUUUAUGUUUGUUUGUAGAAGGUACAUGAGGAUCACCCAUGUAGUGG”, the “apparent Kd” value under setting [1] turned out to be 90.1 nM and the “apparent Kd” value under setting [2] worked out at 172 nM.

Take “ACAUGAUAUGUAGGAUAUCACAUUAAUUGAUUAAUAUAUCAAUAUAGAAUUUGAGAAGGACAUUUACAUGAGGAUCACCCAUGU”: the “apparent Kd” value is, setting by setting: under setting [1], 10.7 nM; under setting [2], 8.71 nM.

With “UUGGACGUCGUAGGAUAUGUAGGAUACUCCUACAUGAGGAUCACCCAUGUUGACAUGGAGGAAGGACAGAAGGACGGUGUCCAU”, the “apparent Kd” value was determined as 25.8 nM under setting [3] and 6.46 nM under setting [4].

For “CCAGCGUAUGUGAGGAUAUGCUGGUCCUUGGAUCAGCAGAAGGCACAUGAGGAUCACCCAUGUGGAGACGUUGG”, the “apparent Kd” value reads like this: under setting [1], 21.8 nM; under setting [2], 102 nM.

In the case of “GGGCCGAAAGGCCCGCGGGCCCGGGAGGAUAUACAUGAGGAUCACCCAUGUCCGGCGAAAGCCGGGUAGAAGGCCCGGGCCCGC”, the “apparent Kd” value reads like this: under setting [1], 5.38 nM; under setting [2], 7.03 nM.

As to “UUGGACGUCGUAGGAUAUGUAGGAUAUUCCUACAUGAGGAUCACCCAUGUUGACAUGGAAGUAGGACAGAAGGACGAUGUCCAU”, the “apparent Kd” value worked out at 497 nM under setting [3] and 23.1 nM under setting [4].

Take “UUUGUUUAUGUGAGGAUAUACUGUUUGUUUUGUUUGUAGAAGGUACAUGAGGAUCACCCAUGUUUUGUUUUUUU”: the “apparent Kd” value under setting [1] turned out to be 22.8 nM and the “apparent Kd” value under setting [2] is 20.5 nM.

With “AAUUUACAGGUAGGAUAUACAUGAGGAUCACCCAUGUAAUCAUAUGAUAUUUUUUUUGUAUGAGUGUAGAAGGACCAAAUAAAA”, the “apparent Kd” value is, setting by setting: under setting [1], 9.75 nM; under setting [2], 8.48 nM.

As for “AUAUGUUAUUAGGAUAUUAAUGCGCGGUCGCAUUAAGAAGGAGUGACAUGAGGAUCACCCAUGUACCACGCUCA”, the “apparent Kd” value is, setting by setting: under setting [1], 24.3 nM; under setting [2], 23.3 nM.

For “CGCGAACAGGCUAACAUGAGGAUCACCCAUGUGGACUCAUGGUAGGAUAUCGGGAAGGAGGAAACCGAGAAGGGCCGGUGAGCA”, the “apparent Kd” value reads like this: under setting [3], 218 nM; under setting [4], 38.9 nM.

For “CAAACGUGAGGAUAUACAUGAGGAUCACCCAUGUGUUCCUCUAAACUGAAGAAGUAAUGUAGAAGGCACGUUUG”, the “apparent Kd” value is 43.1 nM under setting [1] and 19.4 nM under setting [2].

Consider “AACUGGUGUGAGAAGGGACGUAUCUCCAUGAGGGCAGGGCUAUUAGAGAAGUCAGGAUAUCACAUGAGGAUCACCCAUGUGACG”, for which the “apparent Kd” value amounted to 8.33 nM under setting [1] and 9.02 nM under setting [2].

As to “UAGAUGGGAGGAUAUACGUAUAUGCAGGUUCGUGUGGUGCUACAUGAGGAUCACCCAUGUAGAAGGCCCGUCUU”, the “apparent Kd” value under setting [2] worked out at 38.6 nM.

As to “UCCACUGCUGAGAAGGGAUACGUCUGGGUCGCAUCAGGAUAUCGAUACAGUGCAGCAUGAGGACAUGAGGAUCACCCAUGUGUG”, the “apparent Kd” value under setting [3] is 102 nM and the “apparent Kd” value under setting [4] worked out at 49.6 nM.

Take “AAUAAACAUGAGGAUCACCCAUGUCAGGAUAUCCUAAAUAAAAAAAUAUAAAGAAGAAGGAGAAGGGACUAAAA”: the “apparent Kd” value is, setting by setting: under setting [1], 111 nM; under setting [2], 120 nM.

As to “AGUAACAGAGGAUAUACUGUUUUAUGUGUUUGUUGUUUUAAACAUGAGGAUCACCCAUGUAGAAGGCUGAAUAA”, the “apparent Kd” value reads like this: under setting [1], 20.1 nM; under setting [2], 21.2 nM.

Turning to “CCGAAUGUCACAGGAUAUGGUCCGGGCUCGGGACCAGAAGGGUGAUCUCACAUGAGGAUCACCCAUGUGUAGGCGUUAGGCUAC”, the “apparent Kd” value runs as follows: under setting [3], 36.7 nM; under setting [4], 249 nM.

As for “ACUAGUUGGUAAGGAUAUCCUACACUGUUCUGACCCGUGCAAGCUACAUGAGGAUCACCCAUGUGGGAGAAGGUGCGUCAACGC”, the “apparent Kd” value runs as follows: under setting [1], 15.3 nM; under setting [2], 15.9 nM.

As for “ACUUUACGAGGAUAUACUGUCGGGCCUCGGGCAUACAUACGACAUGAGGAUCACCCAUGUAGAAGGCGUUUACU”, the “apparent Kd” value under setting [1] was 33.6 nM and the “apparent Kd” value under setting [2] was found to be 61.1 nM.

For “GGGCUGUCAGGAUAUCUCGGGCUCGGGUAAACUCGGGCUCGGGAGAAGGGACAUGAGGAUCACCCAUGUGGCUC”, the “apparent Kd” value reads like this: under setting [1], 42.1 nM; under setting [2], 51.5 nM.

Consider “GGAUAGGACAGAGGAUAUACGGGCUAGAGAUACUAGCAAAAUUUCCUCACAUGAGGAUCACCCAUGUAGAAGGCUGUCCUAUCG”, for which the “apparent Kd” value reads like this: under setting [1], 70.1 nM; under setting [2], 864 nM.

For “ACAUGAGGAUCACCCAUGUUUUCAUGGAUUAUUAUUCUUUGAUAGGAUAUGUUAGUUAAGUAUUUACAGAAGGAUCAUUACCAA”, the “apparent Kd” value under setting [1] was determined as 22.6 nM and the “apparent Kd” value under setting [2] is 16.1 nM.

For the sequence “ACCAUUUACUAAUUAUCUAUACAUGAGGAUCACCCAUGUUAAGAGGAUAUCAUCGUUCGCCGCGUUGAGAAGGCUUAGCAUUCG”, the “apparent Kd” value by setting is: under setting [1], 26.4 nM; under setting [2], 101 nM.

“UACAUGAGGAUCACCCAUGUUUUGUCGUGUAUGGUAUUUAUCUAGGAUAUCAAUUUAGUUAAUUAUGAGAAGGAGAAUAUUAAU”: the “apparent Kd” value under setting [1] is 39.1 nM and the “apparent Kd” value under setting [2] stood at 39 nM.

“GUUGCGUUUGUGAGGAUAUGCUGGUCCUUGGUUCGGCAGAAGGCACAUGAGGAUCACCCAUGUGGUGUUGUUCC”: the “apparent Kd” value under setting [1] is 126 nM and the “apparent Kd” value under setting [2] turned out to be 94.7 nM.

On to “UGUGGGAGUCAGAAGGAGUAUUCUACAUGAGGAUCACCCAUGUCUGGUGCUAGGAUAUGGGUCUGGGCGGACUAAGGUCUCGUA”, for which the “apparent Kd” value amounted to 444 nM under setting [3] and 243 nM under setting [4].

For “UGUUGUAUUACAGGAUAUCUAUUAUUUUUAAUUAGAGAAGGGUAUUCACAUGAGGAUCACCCAUGUAUAUACGAGGAAGUUGUG”, the “apparent Kd” value under setting [3] is 35.2 nM and the “apparent Kd” value under setting [4] amounted to 35.8 nM.

On to “CAGAAGUCAGGAUAUGCUGCUCGUCACUUGCGUGAUGAGUAGCAGAAGGGACAUGAGGAUCACCCAUGUAAAGU”, for which the “apparent Kd” value worked out at 55.6 nM under setting [1] and 121 nM under setting [2].

Turning to “CCGGAAACGGGUAGCUGUACAUGAGGAUCACCCAUGUGAUCAUAGGAUAUGGAACCUAAUUGGUUCCAGAAGGAUGUCAGCUAC”, the “apparent Kd” value reads like this: under setting [3], 237 nM; under setting [4], 598 nM.

For “CUCUUGGCAGGAUAUGCAAUUUUAGACAUGAGGAUCACCCAUGUGAUCAUUCCAUAUUAUGCAGAAGGGCCUAAAC”, the “apparent Kd” value by setting is: under setting [1], 48.2 nM; under setting [2], 320 nM.

Take “AUUAUUAAUGCAGGAUAUGAUUAACAUGAGGAUCACCCAUGUGGUGUUGUGAGUAAGGAGAGUGAUCAGAAGGGCAUUUUUUUU”: the “apparent Kd” value is, setting by setting: under setting [3], 493 nM; under setting [4], 695 nM.

Take “AACGAUCUAGGAUAUACAUGAGGAUCACCCAUGUAAGAGCUCAAACCGAGCUCCCUCUGUAGAAGGAGGUCAAA”: the “apparent Kd” value by setting is: under setting [1], 54.5 nM; under setting [2], 45.9 nM.

On to “ACUGACAUGAGGAUCACCCAUGUCUUGAAUAGGUCAAAUUCACAGGAUAUGCGCUCGGCCAAGGCGCAGAAGGGUGAUGCAAUG”, for which the “apparent Kd” value is 57.9 nM under setting [3] and 11.1 nM under setting [4].

Take “AGCUGUGGCCGAGGAUAUCUAUCCAAUAAAACCGAAAUAUAAUCGGACAUGAGGAUCACCCAUGUAGAGAAGGCGGUCUCAGCA”: the “apparent Kd” value is, setting by setting: under setting [1], 22.4 nM; under setting [2], 30.5 nM.

“AAAGACAUGGUGCAGGAUAUAUUAAUAGUCACAUGAGGAUCACCCAUGUUCAGAUAUCUGAACGAGUAGAAGGGCGAUGAAAAAA”: the “apparent Kd” value by setting is: under setting [3], 602 nM; under setting [4], 589 nM.

As for “UGAUAGGACAGAGGAUAUACGAAAGGCGAUCCAUACAUGAGGAUCACCCAUGUAGAAGGCUGUCCUAUCUAAGUCGGAAACGAC”, the “apparent Kd” value by setting is: under setting [1], 84.9 nM; under setting [2], 16.9 nM.

Turning to “UUAUUCUAUAUAGGAUAUUGAUGUAAUUUAUUUCAAGAAGGAUAUACAUGAGGAUCACCCAUGUUGGAUAGGGUUAGUUUGUUU”, the “apparent Kd” value by setting is: under setting [3], 81.1 nM; under setting [4], 91.1 nM.

On to “UGGCGUUGAGGAUAUACAUUGAAUAAGAUUCAUGUAAAACUACAUGAGGAUCACCCAUGUAGAAGGCAAUGCCU”, for which the “apparent Kd” value is 16.9 nM under setting [1] and 27.7 nM under setting [2].

For “GCACUGGCAGGAUAUACAUGAGGAUCACCCAUGUGACCCUUGAAGUACUCGCGUACUCGUAGAAGGGCCUGUGC”, the “apparent Kd” value is, setting by setting: under setting [1], 102 nM; under setting [2], 520 nM.

Take “CGAUUGGGAGGAUAUGCGUGGAUAGUUUUAUAUAGUAUGUUACAUGAGGAUCACCCAUGUAGAAGGUUCGGUUG”: the “apparent Kd” value reads like this: under setting [1], 56.9 nM; under setting [2], 58.3 nM.

With “GCCCGUGCGGAGGAUAUUGAUAUCCCAGUCUAUCAAGAAGGCUGCACAUGAGGAUCACCCAUGUGACCUGUGCU”, the “apparent Kd” value came to 18.8 nM under setting [1] and 51.7 nM under setting [2].

With “GUGAGUAGUCAGGAUAUGCUGUACAAAAGUACAGCAGAAGGGAUUACAUGAGGAUCACCCAUGUUUACCUCAUG”, the “apparent Kd” value stood at 574 nM under setting [1] and 884 nM under setting [2].

On to “UCGCUGCGAGGAUAUACGUGCGCGCGCUCGCGUGCGCGCGUACAUGAGGAUCACCCAUGUAGAAGGCGCGCUGC”, for which the “apparent Kd” value stood at 17.1 nM under setting [1] and 18.3 nM under setting [2].

Consider “UGAUCUUACAUGAGGAUCACCCAUGUAGGCCAGUAACUAACCAGAAGGCACGUAGAGUAAAACAGUGAGGAUAUGGAUGACAUA”, for which the “apparent Kd” value runs as follows: under setting [3], 11.7 nM; under setting [4], 6.32 nM.

As for “UUUUUUUUUGUGAGGAUAUACUUUUUUUUUUUUUUGUAGAAGGCACAUGAGGAUCACCCAUGUUUUUUUUUCUC”, the “apparent Kd” value worked out at 11.7 nM under setting [1] and 11.3 nM under setting [2].

The values above are taken from the EternaBench riboswitch data.
